ChEMBL document CHEMBL1828589, “Isoeugenol-based novel potent antioxidants: synthesis and reactivity” (Eur J Med Chem, 2011)

Key:
Type in all cases: functional
[1] = Antioxidant activity assessed as inhibition of linoleic acid lipid peroxidation at 100 ug/ml measured after 6 hrs by ferric thiocynate method
In short: (§1)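 Mitsuda ferric thiocyanate method. Linoleic acid/Tween 20 emulsion in 0.2 M phosphate pH 7.0, mixed with ethanolic compound and buffer. Incubated at 37 °C in the dark and sampled every 6 h. Aliquot taken into 75% ethanol, 30% ammonium thiocyanate and 0.02 M FeCl2 in 3.5% HCl; A500 read after 3 min. Inhibition % = (Ac−As)/Ac×100 against a no-compound control. Triplicates.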

[2] = Antioxidant activity assessed as inhibition of linoleic acid lipid peroxidation at 100 ug/ml measured after 12 hrs by ferric thiocynate method; in short: as §1
[3] = Antioxidant activity assessed as inhibition of linoleic acid lipid peroxidation at 100 ug/ml measured after 18 hrs by ferric thiocynate method; in short: as §1
[4] = Antioxidant activity assessed as inhibition of linoleic acid lipid peroxidation at 100 ug/ml measured after 24 hrs by ferric thiocynate method; in short: as §1
[5] = Antioxidant activity assessed as inhibition of linoleic acid lipid peroxidation at 100 ug/ml measured after 30 hrs by ferric thiocynate method; in short: as §1
[6] = Antioxidant activity assessed as inhibition of linoleic acid lipid peroxidation at 100 ug/ml measured after 36 hrs by ferric thiocynate method; in short: as §1
[7] = tested on: Radical scavenging activity; experiment: Antioxidant activity assessed as residual DPPH radical scavenging activity after 30 mins by spectrophotometric analysis
In short: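 Compound in ethanol at 10–40 µg/mL (3 mL) mixed with 1 mL of 0.1 mM ethanolic DPPH. Shaken, then left 30 min at room temperature, read at 517 nm. IC50 (µM) is the concentration giving a 50% fall in absorbance, from regression; three repeats.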

[8] = Antioxidant activity assessed as residual ABTS+ radical scavenging activity after 30 mins by spectrophotometric analysis
In short: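 ABTS radical cation formed from 2 mM ABTS and 2.45 mM potassium persulfate in water, kept dark at room temperature for 12 h. Ethanolic compound at 10–30 µg/mL added to the radical solution. Remaining radical read at 734 nm and converted to concentration by a calibration curve (0.033–0.33 mM). IC50 (µM) by regression; three repeats.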

[9] = Antioxidant activity assessed as superoxide radical scavenging activity after 40 mins by Zhishen's method
In short: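 Riboflavin (3×10⁻⁵ M), methionine (1×10⁻² M) and NBT (1×10⁻⁴ M) in 0.05 M phosphate pH 7.8. Illuminated 25 °C for 40 min to form formazan; absorbance at 560 nm, with an unilluminated mixture as control. Compounds tested at 10–40 µg/mL. IC50 (µM) by regression; three repeats.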

[10] = Antioxidant activity assessed as ferric to ferrous reduction at 10 ug/ml by FRAP assay
In short: (§2)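 Oyaizu method, adjusted. Diluted compound in ethanol mixed with 0.2 mol/L phosphate buffer pH 6.6 and 1% K3Fe(CN)6, held 50 °C for 20 min. Then 10% trichloroacetic acid added and spun at 10,000g for 10 min. Upper layer mixed with water and 0.1% FeCl3, absorbance read at 700 nm. Mean ± SD of three replicate assays.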

[11] = Antioxidant activity assessed as ferric to ferrous reduction at 20 ug/ml by FRAP assay; in short: as §2
[12] = Antioxidant activity assessed as ferric to ferrous reduction at 30 ug/ml by FRAP assay; in short: as §2
[13] = Antioxidant activity assessed as ferric to ferrous reduction activity at 40 ug/ml by FRAP assay; in short: as §2

Row | SMILES | IC50 [7] [µM] | IC50 [8] [µM] | IC50 [9] [µM] | inhibition [1] [%] | inhibition [2] [%] | inhibition [3] [%] | inhibition [4] [%] | inhibition [5] [%] | inhibition [6] [%] | Activity [10] | Activity [11] | Activity [12] | Activity [13]
1 | CCC(c1ccc(O)c(OC)c1)c1cccc(O)c1O (configuration not stated) | 5.8 | 8.43 | 6.17 | 34 | 74 | 90 | 94 | 97 | 96 | 0.49 | 0.54 | 0.58 | 0.73
2 | CCC(c1ccc(O)c(OC)c1)c1cccc(C(C)C)c1O (configuration not stated) | 6.3 | 7 | 10.1 | 38 | 78 | 88 | 95 | 97 | 96 | 0.22 | 0.2 | 0.2 | 0.24
3 | CCC(c1ccc(O)c(OC)c1)c1ccccc1O (configuration not stated) | 7.83 | 8.53 | 10.5 | 32 | 75 | 90 | 94 | 97 | 96 | 0.26 | 0.27 | 0.3 | 0.34
4 | Cc1c(C)c2c(c(C)c1O)CCC(C)(C(=O)O)O2 (configuration not stated) [TROLOX] | 5.84 | 8 | 61.3 | 35 | 70 | 87 | 89 | 92 | 86 | 0.23 | 0.38 | 0.56 | 0.72

Continued by falling IC50 [7], values first:

Row | IC50 [7] [µM] | IC50 [8] [µM] | IC50 [9] [µM] | SMILES | inhibition [1] [%] | inhibition [2] [%] | inhibition [3] [%] | inhibition [4] [%] | inhibition [5] [%] | inhibition [6] [%] | Activity [10] | Activity [11] | Activity [12] | Activity [13]
5 | 40.7 | 8.84 | 42.3 | C/C=C\c1ccc(O)c(OC)c1 [ISOEUGENOL] | 28 | 42 | 90 | 96 | 91 | 82 | 0.32 | 0.37 | 0.41 | 0.43
6 | 11.5 | 10.2 | 28.4 | Cc1cc(C(C)(C)C)c(O)c(C(C)(C)C)c1 [BUTYLATED HYDROXYTOLUENE] | 47 | 81 | 92 | 97 | 98 | 98 | 0.27 | 0.39 | 0.5 | 0.6
7 | 6.71 | 10.1 | 15.3 | CCC(c1ccc(O)c(OC)c1)c1ccc(O)cc1O (configuration not stated) | 36 | 75 | 85 | 94 | 97 | 94 | 0.27 | 0.32 | 0.36 | 0.47
8 | 6.19 | 7.19 | 13.7 | CCOc1cccc(C(CC)c2ccc(O)c(OC)c2)c1O (configuration not stated) | 37 | 77 | 89 | 96 | 97 | 96 | 0.21 | 0.22 | 0.25 | 0.28
9 | 5.8 | 8.28 | 6.61 | CCC(c1ccc(O)c(O)c1)c1ccc(O)c(OC)c1 (configuration not stated) | 37 | 78 | 90 | 96 | 98 | 97 | 0.43 | 0.55 | 0.58 | 0.64
